Hits are enriched below; roughly 2.2% of the tested compounds scored in any of these assays.
Apaf-1 inh: human Apaf-1 inhibition; O14727; reconstituted apoptosome caspase-3 activity, DEVD-Rh110 fluorescence; inhibition, % at 20 µM; 330,000 tested, 0.71% active; active = inhibition of at least 40% at 20 µM;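 also: plate controls were DMSO wells for no effect and DEVD-CHO caspase inhibitor wells for full effect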
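Assay system – apoptosome proteins · Medium – Hepes buffer, pH 7.5 · Also added – cytochrome c with DEVD-Rh110 · Timing – 30 min compound preincubation, 50 min activation, room temperature · Detection – Rh110 fluorescence, excitation 480 nm, emission 540 nm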
Rin1-Abl PPI inh: inhibitors of human Rin1-Abl protein interaction. TR-FRET Rin1/Abl binding, biochemical. inhibition, % at 7.35 µM. 360,000 tested, 0.4% active. AID 588664; in the data active = inhibition above about 5%, passing the limit was not always enough
GSTO1 inh: counter-screen for RBBP9 inhibitors: inhibitors of human GSTO1; inhibition, % at 5.96 µM; P78417; 300,000 tested, 1.1% active; recombinant GSTO1, activity-based probe fluorescence polarization;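 active = inhibition above the campaign mean inhibition plus 3 SD, cut at about 35% in these data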;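 also: 0% = GSTO1-1 with DMSO and 100% = wells lacking GSTO1-1 enzyme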
Target sequence (P78417 whole entry, looked up): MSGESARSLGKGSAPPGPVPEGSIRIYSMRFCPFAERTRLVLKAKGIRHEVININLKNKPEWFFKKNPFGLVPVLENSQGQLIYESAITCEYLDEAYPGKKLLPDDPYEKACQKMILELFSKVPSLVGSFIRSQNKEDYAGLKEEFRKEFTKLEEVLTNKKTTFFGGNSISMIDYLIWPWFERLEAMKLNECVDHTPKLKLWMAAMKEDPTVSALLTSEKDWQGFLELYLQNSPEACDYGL
UBC13 inh: inhibitors of human UBC13 polyubiquitin chain formation. P61088. TR-FRET. inhibition, % at 20 µM. 330,000 tested, 0.47% active. AID 485273; in the data active = inhibition above about 45%, passing the limit was not always enough; inconclusive = no clear call, values can overlap the other calls
Target sequence (P61088 whole entry, looked up): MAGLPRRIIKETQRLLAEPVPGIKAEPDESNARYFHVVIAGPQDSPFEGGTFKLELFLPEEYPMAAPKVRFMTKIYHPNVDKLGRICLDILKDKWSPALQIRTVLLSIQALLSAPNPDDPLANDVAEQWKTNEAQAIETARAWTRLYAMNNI
PAD4 inh: blocks human protein arginine deiminase 4; recombinant PAD4, RCA probe fluorescence polarization; inhibition, % at 6.36 µM; 330,000 tested, 0.41% active; AID 485272; Q9UM07;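 active = percent inhibition above a cutoff equal to the mean of all tested compounds plus 3 SD, cut at about 15% in these data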;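 also: 0% = PAD4 with RCA probe and DMSO and 100% = probe without PAD4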
UBC9 SUMO inh: inhibitors of human SUMOylation (UBC9) | HTRF SUMOylation assay, SAE1/SAE2 + UBC9, in vitro | AID 2006 | 290,000 tested, 0.36% active | P63279 | inhibition, % at 35 µM; in the data active = inhibition above about 50%, passing the limit was not always enough; inconclusive = no clear call, values can overlap the other calls
Target sequence (P63279 whole entry, looked up): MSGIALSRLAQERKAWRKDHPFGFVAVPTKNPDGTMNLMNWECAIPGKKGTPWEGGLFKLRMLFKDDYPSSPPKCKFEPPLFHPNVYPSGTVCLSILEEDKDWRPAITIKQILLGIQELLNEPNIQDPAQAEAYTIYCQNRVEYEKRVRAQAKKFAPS
GSTO1 inh conf: GSTO1 (human) inhibition, confirmation; recombinant GSTO1, probe fluorescence polarization; 2,400 tested, 54% active; inhibition, % at 5.96 µM; shares compounds with GSTO1 inh;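 active = inhibition above the primary screen's cutoff, its mean inhibition plus 3 SD, cut at about 35% in these data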;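 also: loss of polarization as inhibitors block binding of rhodamine sulfonate ester activity probe; 0% = GSTO1 with DMSO and 100% = wells lacking GSTO1 enzyme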
GSTO1 ABPP inh: GSTO1 (human) inhibition by gel ABPP. shares compounds with GSTO1 inh. 130 tested, 30% active. inhibition, % at 1 µM. recombinant GSTO1, gel ABPP SE-Rh probe fluorescence;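 active = inhibition of the enzyme GSTO1 above about 75%, limit read from the data; inactive = inhibition below that limit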
Numbers without * were called inactive; i = inactive; ? = inconclusive; · = not tested or not shown.

SMILES	Apaf-1 inh	Rin1-Abl PPI inh	GSTO1 inh	UBC13 inh	PAD4 inh	UBC9 SUMO inh	GSTO1 inh conf	others
CCCCN(C(=O)c1cccc(-n2cccc2)c1)c1c(N)n(Cc2ccccc2)c(=O)[nH]c1=O	19	2	58*	2	-5	·	3
Oc1ccc(-c2csc(-c3ccccc3)n2)cc1O	5	-3	39*	20	1	-2	2
CC1=CC(C)(C)Nc2ccc(OC(=O)CN3C(=O)CCC3=O)cc21	-28	-5	62*	1	-5	8	9
N#CC(C#SN)=C1CCCCC1	0	-3	52*	3	2	8	34
CCOc1ccc(C2Nc3cccc4cccc(c34)N2)cc1OC	22	2	45*	-34	-3	54	5
Cc1cc([N+](=O)[O-])cc2c1NC(=O)C2(O)N1CCOCC1 (centres undefined)	7	-2	38*	-5	-5	29	15
CCN(CC)c1ccc(/C=N/N2CCOCC2)cc1	3	0	8	-9	1	-13	·
O=C1CCCC2=C1C(c1ccc(O)c(O)c1)Nc1ccc3ccccc3c12 (centres undefined)	-17	2	67*	6	-2	·	9
Cn1c(=O)c(NCCO)c2c3c(cccc31)C(=O)c1ccccc1-2	-25	-29	82*	i	134*	55*	76*
CCCCCCC(=O)N(O)C1CC(=O)N(c2ccc(Br)cc2)C1=O (centres undefined)	-6	-5	-6	-1	-7	26	·
O=C1NC[C@@H](Cc2cccc3ccccc23)N(CC2(c3ccccc3)CC2)C1=O	38	0	-7	-7	-5	0	·
CN(C)c1ccc(O)c2c1CC1CC3[C@@H](N(C)C)C(=O)C(C(N)=O)=C(O)[C@]3(O)C(=O)C1=C2O (some centres undefined)	-1	16*	40*	17	3	48	34
Cc1nn(-c2ccccc2)c2c1C(c1ccco1)C(C#N)=C(N)O2 (centres undefined)	20	3	41*	-52	-8	29	10
CCc1nc2c(OCc3ccc(C(=O)N(C)C)cc3)cccn2c1N(C)C(=O)Nc1ccccc1OC	·	-4	·	·	·	·	·
Cc1cn([C@H]2C[C@H](O)[C@@H](/C=C/C(=O)NCCc3ccc(S(N)(=O)=O)cc3)O2)c(=O)[nH]c1=O	·	2	·	·	·	·	·
CCOC(=O)Cn1c(=O)oc2cc(S(=O)(=O)Nc3ccc(N(CC)CC)cc3C)ccc21	6	5	68*	9	-1	-17	62*
CCOc1ccc(-n2c(C)cc(C(=O)CCl)c2C)cc1	2	5	94*	11	-1	9	100*
CCOC(=O)CC1(C)c2nc(NC(C)=O)sc2Cc2sc(NC(C)=O)nc21	·	3	·	·	·	·	·
O=C(CCl)c1cc2c3c(c1)CC(=O)N3CCC2	7	2	52*	3	4	20	67*
CC(=O)NCCNc1nc2cc(-c3ccc(C)cc3)sc2c(=O)n1C	·	1	·	·	·	·	·
CCC(CO)Oc1cc(NCc2cc(C)cc(C)c2)c2ncn(C(C)C)c2c1 (centres undefined)	36	0	·	6	-7	·	·
N#CC(=C=[N-])c1nc2ccccc2nc1-[n+]1cccc(NC(=O)c2ccc(F)cc2)c1	5	·	59*	-57	-1	35	22
COc1ccc(-c2cc(C(=O)N3CCN(c4ccccc4O)CC3)c3ccccc3n2)cc1OC	16	-4	-3	4	-5	-14	·
CCN(CC(=O)Nc1c(F)cccc1F)C(=O)/C=C/c1ccc2ccccc2n1	27	2	62*	20	-3	·	32
CCOc1ccc(NC(=S)Nc2ccc3nsnc3c2)cc1	-14	3	87*	-2	76*	96	81*
SMILES	Apaf-1 inh	Rin1-Abl PPI inh	GSTO1 inh	UBC13 inh	PAD4 inh	UBC9 SUMO inh	GSTO1 inh conf	others
COc1ccc(-n2nc3c(c2NC(=O)CCl)CSC3)cc1	12	1	88*	-3	-2	·	92*
O=C(CCl)N1CCN(S(=O)(=O)c2ccc3ccccc3c2)CC1	8	2	87*	4	0	9	94*	GSTO1 ABPP inh=88*
Oc1ccc(/C=N/Nc2ccc(Cl)nn2)cc1O	1	-1	60*	-10	-1	16	14
CCN(C(=O)CSc1nnc(-c2ccccc2OC)n1N)c1c(N)n(Cc2ccccc2)c(=O)[nH]c1=O	·	0	·	·	·	·	·
Cc1ccccc1N(Cc1cc(=O)[nH]c2ccccc12)C(=O)CCl	0	-3	74*	7	3	5	75*	GSTO1 ABPP inh=21
COc1ccc(CCNC(=O)c2ccc3nc(-c4ccco4)c(-c4ccco4)nc3c2)cc1OC	56*	2	39*	13	-13	85	14
CN1c2ccccc2N(C)C1(C)c1ccccc1	·	-4	50*	·	-4	-2	7
CCn1c(C)nc2cc(C(=O)N/N=C/c3cccc(O)c3O)ccc21	-5	3	45*	3	3	30	5
CCC(NC(=O)CCc1nnc(-c2cc(C)on2)o1)C12CC3CC(CC(C3)C1)C2 (centres undefined)	-5	-4	2	7	0	6	·
Cc1nc(-c2ccc(O)c(O)c2)cs1	3	-1	42*	4	5	-3	7
COc1ccc(S(=O)(=O)N(C)c2ccc(C(=O)NCc3ccco3)cc2)cc1OC	2	3	4	0	4	20	·
CCOC(=O)C1(C)CCCCN1C(=O)c1ccoc1 (centres undefined)	·	-3	·	·	·	·	·
COc1ccc(-c2nc3ccc(N4CCN(C)CC4)cc3c(=O)[nH]2)cc1	12	-1	4	-2	-4	16	·
O=[N+]([O-])c1ccc(N2CCOCC2)nc1	-5	-3	5	-5	5	12	·
CC1C(=O)N(Cc2cn(CCC3OCCO3)nn2)CCS(=O)(=O)N1Cc1ccc(-c2ccc(F)nc2)cc1 (centres undefined)	·	-2	·	·	·	·	·
CCOC(=O)CCCCC(=O)c1[nH]c(=O)[nH]c1C[n+]1ccccc1	1	·	18	2	-4	17	·
CN(CC(=O)Nc1c(Cl)cccc1Cl)C(=O)c1ccccc1SCC(=O)N1CCCC1	29	0	2	12	1	8	·
CCN(Cc1ccccc1)S(=O)(=O)c1ccc(C(=O)N(CCCN(C)C)c2nc3c(F)cccc3s2)cc1	19	0	2	24	-2	8	·

Source: PubChem BioAssay (several laboratories)
